Screening results: PubChem BioAssay, several laboratories
An excerpt weighted towards active compounds, which were near 11% of everything screened.
Lmaj promast: Leishmania major promastigote growth inhibition, primary screen | AID 1063, 2008 | Leishmania major promastigotes, resazurin fluorescence viability | inhibition, % at 10 µM | 9% of 200,000 active;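 note: promastigotes grown with compound for 44 hours at 28 °C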
Diaphorase act: compounds boosting diaphorase resazurin reduction – biochemical, uHTS, resorufin fluorescence, counter-screen for diaphorase-coupled primary assays, primary screen; Diaphorase/resazurin coupled assay, 16 min; active compounds read high; 1 = vehicle wells, 0 = NADH-free wells; activation factor at 20 µM; 0.005% of 190,000 active; AID 1229, 2008;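 active = diaphorase activity raised at least twofold by the compound at 20 µM; inactive = activation factor below 2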
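Material: Clostridium kluyveri diaphorase, purified enzyme; Quantity: enzyme 0.07 U/mL final; Medium: HEPES pH 7.4 buffer with MgCl2 and Tween 20; Dosing: single compound dose of 20 µM, 1% DMSO final; Schedule: 16 min reaction at room temperature; Measured by: red resorufin fluorescence at 544/590 nm excitation/emission.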
Diaphorase inh: diaphorase inhibitors and chemical oxidizers, primary screen, counter-screen for diaphorase-coupled primary assays, biochemical, uHTS, resorufin fluorescence | diaphorase resazurin-to-resorufin fluorescence, NADH, 16 min; bacterial (C. kluyveri) enzyme, not human | inhibition, % at 20 µM | 0.69% of 190,000 active;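 active = primary screen inhibition at 20 µM above a set limit, cut at about 50% in these data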
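material = Clostridium kluyveri diaphorase enzyme | amount = 0.14 U/mL diaphorase, enzyme working solution | schedule = incubation 16 min, room temperature | detection = fluorescence of resorufin formed from resazurin, Ex 544/Em 590 nm | benchmarks = positive control minus NADH, DMSO neutral control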
G6PDH CS: L. mesenteroides G6PDH inhibitors, counter-screen for G6PDH-coupled screening assays, biochemical, Leuconostoc mesenteroides enzyme; glucose-6-phosphate dehydrogenase [Leuconostoc mesenteroides]; Purified L. mesenteroides G6PDH, diaphorase/resazurin coupled fluorescence, 45 min; inhibition, % at 5 µM; 0.12% of 200,000 active; AID 1020, 2008
WT yeast gro inh: growth inhibition of WT strain, primary screen, mitochondrial fusion inhibitor project, WT and mutant strains, chemical genetic; mitochondrial fusion phenotypic screen; inhibition, % at 10 µM; 2.1% of 190,000 active; AID 1362, 2008; in the data active = inhibition above about 58%; tested in S. cerevisiae
Numbers stand for hits; i = inactive. Cut-off read from the data, not from the text of the source, unless noted: active = inhibition above about 50%; inactive = the rest.

SMILES	Lmaj promast	Diaphorase act	Diaphorase inh	G6PDH CS	WT yeast gro inh
Cc1ccc(C2(c3ccc(C)cc3)CC2C(=O)Nc2ccc([N+](=O)[O-])cc2O)cc1 (centres undefined)	100.1	i	i	i	88.3
O=C(Oc1cccc(/C=N/Nc2nc(Nc3ccccc3)nc(N3CCOCC3)n2)c1)c1ccco1	64.5	i	i	i	i
CCC(NC(=O)c1ccccc1NC(=O)c1ccccc1)C(=O)O (centres undefined)	65	i	i	i	i
CCOC(=O)c1c(CN2CCOCC2)n(-c2ccccc2)c2cc(Br)c(O)cc12	i	i	i	i	i
C/C(=N\Nc1nc2ccccc2[nH]1)c1ccc2c(c1)OCCO2	100	i	i	i	i
COC(=O)c1c(C)[nH]c(C(=O)CSc2ncnc3sc(-c4ccccc4)cc23)c1C	i	i	i	i	i
O=C(CSc1ncnc2c1cnn2-c1ccc(F)cc1)NCc1ccc2c(c1)OCO2	63	i	i	i	i
CC(=O)N1CCN=C1SCc1ccc(Cl)cc1	i	i	i	i	i
CSc1ccc(/C=C/C(=O)c2ccc(NC(=O)C(C)C)cc2)cc1	100	i	i	i	i
COc1cc(NS(C)(=O)=O)cc(OC)c1OC	i	i	i	i	i
COC(=O)c1ccc(NC(=O)CNc2ccccc2)cc1	76.2	i	i	i	i
CC(C)c1cc(C(=O)O)n(-c2ccccc2)n1	i	i	i	i	i
Cc1cc(C(=O)N/N=C/c2cccc([N+](=O)[O-])c2O)n[nH]1	i	i	50.2	i	i
COc1cccc(C2Nc3c(F)cc(Br)cc3C3C=CCC32)c1OC (centres undefined)	i	i	i	i	66
O=C(NN1C(=O)c2ccccc2C1=O)C1C2CCCCC21 (centres undefined)	i	i	i	i	i
CCOC(=O)c1ccc(NC(=S)NCc2cccnc2)cc1	i	i	i	i	i
O=C(NCC(c1cccnc1)N1CCOCC1)c1cccc(Cl)c1 (centres undefined)	i	i	i	i	i
Cc1cccc(C)c1NC(=S)N1CCC(c2ccccc2)C1 (centres undefined)	i	i	i	i	i
COc1ccc(N2CCN(C(=O)CC(NC(N)=O)c3cccc(Oc4ccccc4)c3)CC2)cc1 (centres undefined)	100	i	i	i	i
N#Cc1cccc(NC(=S)Nc2ccccc2)c1	i	i	i	i	i
CCOC(=O)C1CCN(C(=O)Cc2ccc(OC)c(OC)c2)CC1	i	i	i	i	72
COc1ccc(/C=C/C(=O)N2CCN(c3ccccn3)CC2)c2ccccc12	i	i	i	i	62
CCOc1ccccc1N1CCN(C(=O)c2ccncc2)CC1	i	i	i	i	i
CCn1c(-c2ccccc2)c(C(=O)CCl)c2ccccc21	99	i	i	i	i
CCCn1nnc(NC(=O)c2cccc(OCc3ccccc3)c2)n1	52	i	i	i	i
SMILES	Lmaj promast	Diaphorase act	Diaphorase inh	G6PDH CS	WT yeast gro inh
Cc1cc(C(=O)COc2ccc(-c3nnco3)cc2)c(C)n1Cc1ccccc1	i	i	i	i	i
CC1CCC2C(=O)N(c3ccc(C(=O)Oc4cccc5cccnc45)cc3)C(=O)C2C1 (centres undefined)	i	i	i	i	i
COc1cccc(CNn2c(-c3cccc(C)c3)nc3ccccc3c2=O)c1O	54	i	i	i	i
S=C(Nc1ccc(Cl)cc1)NC1CCN(Cc2ccccc2)CC1	98.9	i	i	i	i
Cn1cc(CC(=O)N2CCN(c3ccc(Cl)cc3)CC2)c2ccccc21	65	i	i	i	i
O=C(NCCC1=CCCCC1)C(=O)NCC1OCCCN1S(=O)(=O)c1ccccc1 (centres undefined)	95.7	i	i	i	i
Cc1ccccc1S(=O)(=O)c1c(C)cc(-c2ccccc2)[nH]c1=O	i	i	i	i	i
O=C(OCCN1CCN(c2ncc(C(F)(F)F)cc2Cl)CC1)c1ccc(F)cc1	i	i	i	i	i
O=C(c1ccc2c3c(cccc13)CC2)C1CCCN(C(=O)c2cccnc2)C1 (centres undefined)	i	i	i	i	i
CCOc1cc(-c2nc(C)c(C(C)=O)n2O)ccc1OCC(=O)Nc1cccc(C)c1	i	i	i	i	62
O=[N+]([O-])c1cc(/C=N/O)ccc1Oc1cccc(Cl)c1	i	i	i	i	72
O=c1oc2cc(Oc3ccc(C(F)(F)F)cc3[N+](=O)[O-])ccc2c2c1CCC2	i	i	i	i	i
O=C(CSc1nc2ccccc2[nH]1)c1ccc2c(c1)OCO2	i	i	i	i	i
Cc1nc(N2CCC(C)CC2)c2oc3ccccc3c2n1	i	i	i	i	i
O=S(=O)([N-]c1nc2ccccc2nc1-[n+]1ccc(-c2ccncc2)cc1)c1ccccc1	i	i	i	i	i
COc1ccc(CCN(C)Cc2ccc(OC)c(OCc3ccccc3)c2)cc1OC	i	i	i	i	i
O=C(Nc1ccc2nc(-c3ccccn3)[nH]c2c1)C1CCCCC1	100	i	i	i	i
Cc1cccc(N/N=C(\C=N\N)C(=O)c2ccc(Br)cc2)c1	i	i	i	i	76.6
Cc1c(Cl)cccc1-n1c(SCC(=O)NCc2ccccc2Cl)nnc1-c1ccncc1	99.6	i	i	i	i
CC(=O)NC1=C(N(C)C2CCS(=O)(=O)C2)C(=O)c2ccccc2C1=O (centres undefined)	i	i	62.0	i	i
CCCCN(CC)CCCNC(=O)c1cc2cc3ccc(OC)cc3nc2o1	96	i	i	i	i
CCC(Sc1ncccn1)C(=O)Nc1cc(C)on1 (centres undefined)	i	i	i	i	i
CNc1ccccc(C(=O)/C=C/c2ccccc2OC)c1=O	i	i	i	i	i
O=C(Cc1ccccc1)NCc1ccc(-n2cccc2)cc1	i	i	i	i	i
O=C(N/N=C/c1cc([N+](=O)[O-])ccc1O)C12CC3CC(CC(C3)C1)C2	97	i	i	i	i
SMILES	Lmaj promast	Diaphorase act	Diaphorase inh	G6PDH CS	WT yeast gro inh
Cc1ccc(C(=O)NCC(=O)OCC(=O)/C=C2\N(C)c3ccccc3C2(C)C)cc1C	i	i	i	i	i
CCC(NC(=O)c1ccccc1NC(=O)c1ccco1)C(=O)O (centres undefined)	89	i	i	i	i
CC(=O)Nc1ccc(S(=O)(=O)N2CCCC2C(=O)Nc2ccc3c(c2)OCCO3)cc1 (centres undefined)	i	i	i	i	i
OCC1(Cc2ccc(Cl)cc2)CCN(CC2CC=CCC2)CC1 (centres undefined)	87	i	i	i	i
CC(O)(C#CCN1CCCCC1)c1ccccc1 (centres undefined)	i	i	i	i	i
CCOC(=O)C1=C(CS(=O)(=O)c2ccccc2)NC(=O)NC1c1ccccc1 (centres undefined)	i	i	i	i	i
CCSc1nnc(NC(=O)Cc2cc(OC)c(OC)c(OC)c2)s1	i	i	i	i	i
